Source: ChEMBL document CHEMBL4038333, “Nonacidic Farnesoid X Receptor Modulators” (J Med Chem, 2017)
Active and inactive are the calls of the source. No cut-off for these calls is given here.

How the values were obtained:
Bile acid receptor = biological target: T1, Bile acid receptor (Homo sapiens, UniProt Q96RI1); assay: Transactivation of human FXR expressed in human HeLa cells co-expressing BSEP after 24 hrs by dual-glo luciferase reporter gene assay; type: cell-based
T1 sequence (Q96RI1 whole entry): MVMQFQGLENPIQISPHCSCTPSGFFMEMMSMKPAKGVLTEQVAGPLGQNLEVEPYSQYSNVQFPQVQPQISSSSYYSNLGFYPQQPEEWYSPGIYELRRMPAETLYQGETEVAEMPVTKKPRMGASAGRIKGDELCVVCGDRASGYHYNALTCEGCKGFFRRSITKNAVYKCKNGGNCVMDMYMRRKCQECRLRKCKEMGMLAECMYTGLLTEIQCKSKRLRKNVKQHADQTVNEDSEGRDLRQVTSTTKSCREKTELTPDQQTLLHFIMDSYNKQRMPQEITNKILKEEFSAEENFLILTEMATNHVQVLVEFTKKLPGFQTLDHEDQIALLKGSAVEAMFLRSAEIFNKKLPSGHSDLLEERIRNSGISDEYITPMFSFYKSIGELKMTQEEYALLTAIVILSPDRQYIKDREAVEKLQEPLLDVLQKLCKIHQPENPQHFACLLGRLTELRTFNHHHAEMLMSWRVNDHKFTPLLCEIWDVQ
Summary of the method: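 Full-length reporter system with constitutive expression of hFXR and hRXR. A constitutive Renilla luciferase served for normalization and as a toxicity control. Maximum relative activation was expressed against a reference FXR agonist at 3 µM, set as 100%.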

[1] = biological target: T2, Bile acid receptor (Homo sapiens) (UniProt Q96RI1); assay: Transactivation of human FXR expressed in human HeLa cells co-expressing BSEP at 3 uM after 24 hrs by dual-glo luciferase reporter gene assay relative to GW4064; type: cell-based
T2 sequence (whole entry): T1 sequence (Q96RI1 whole entry)
Summary of the method: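 Full-length FXR reporter gene assay with constitutively expressed hFXR and hRXR, plus renilla luciferase for normalization and toxicity control. Maximum relative activation is expressed against the reference agonist at 3 µM, set as 100%.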

Rattus norvegicus = species on record: Rattus norvegicus; assay: Displacement of [3H]Ro15-4513 from GABAa receptor in Sprague-Dawley rat cerebral cortical membranes up to 10 uM after 1 hr by scintillation counting
[2] = Lipophilicity, logD of compound at pH 7.4 by LC-MS analysis; type: physicochemical; conditions: buffer
HepG2 = assay: Cytotoxicity against human HepG2 cells at 50 uM after 48 hrs by WST-1 assay; type: cell-based; conditions: hepg2, 48 h
Summary of the method: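 HepG2 hepatocarcinoma cells were tested for viability by WST-1 (water-soluble tetrazolium) assay, with concentrations up to 100 µM.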

| SMILES | EC50 (Bile acid receptor; read-out: EC50) | max activation [1] | further results |
| --- | --- | --- | --- |
| Cc1ccc2nc(-c3ccc4ccccc4c3)c(NCc3ccccc3)n2c1 | 210 nM | 18% | – |
| Cc1ccc2nc(-c3ccccn3)c(NCc3ccccc3)n2c1 | – | 19% | inhibition (Rattus norvegicus): inactive |
| Cc1ccc2nc(/C=C/c3ccccc3)c(NCc3ccccc3)n2c1 | 1160 nM | 13% | – |
| c1ccc(CNc2c(-c3cccs3)nc3ccc(-c4ccccc4)cn23)cc1 | 200 nM | 17% | – |
| Cc1cccc2nc(-c3cccs3)c(NCc3ccccc3)n12 | – | inactive | EC50 (Bile acid receptor; hela): Not Active |
| COc1cccc(-c2nc3ccc(C)cn3c2NCc2ccccc2)c1 | 250 nM | 16% | – |
| Cc1ccc2nc(-c3ccsc3)c(NCc3ccccc3)n2c1 | 830 nM | 17% | – |
| Cc1ccc(CNc2c(-c3cccs3)nc3ccc(C)cn23)cc1 | 220 nM | 14% | – |
| Cc1ccc2nc(-c3cc(Cl)ccn3)c(NCc3ccccc3)n2c1 | 1.5 nM | 27% | – |
| FC(F)(F)c1ccc2nc(-c3cccs3)c(NCc3ccccc3)n2c1 | 460 nM | 14% | – |
| COc1ccc(-c2nc3ccc(C)cn3c2NCc2ccccc2)cc1 | 1270 nM | 16% | – |
| Clc1ccc2nc(-c3cccs3)c(NCc3ccccc3)n2c1 | 160 nM | 26% | – |
| CCc1ccn2c(NCc3ccccc3)c(-c3cccs3)nc2c1 | 1200 nM | 16% | – |
| Cc1ccc2nc(-c3cccs3)c(N[C@H](C)c3ccccc3)n2c1 | 3200 nM | 14% | – |
| Cc1ccc2nc(-c3ccccc3)c(NCc3ccccc3)n2c1 | 280 nM | 16% | – |
| CC(C)c1onc(-c2c(Cl)cccc2Cl)c1COc1ccc(/C=C/c2cccc(C(=O)O)c2)c(Cl)c1 | – | – | logD ([2]; read-out: logD): 1.01; Activity (HepG2): Toxic |
| Cc1ccc2nc(-c3cccn3C)c(NCc3ccccc3)n2c1 | 1100 nM | 17% | – |
| Cc1ccc2nc(-c3cccs3)c(NCCCCc3ccccc3)n2c1 | 750 nM | 17% | – |
| Cc1ccc2nc(-c3cccc(Cl)n3)c(NCc3ccccc3)n2c1 | 80 nM | 31% | – |

| SMILES | EC50 (Bile acid receptor; read-out: EC50) | max activation [1] | further results |
| --- | --- | --- | --- |
| Cc1ccc2nc(-c3cccs3)c(NCCCc3ccccc3)n2c1 | 230 nM | 18% | – |
| Cc1ccc2nc(-c3ccccc3C)c(NCc3ccccc3)n2c1 | 260 nM | 35% | – |
| Cc1ccc2nc(-c3ccncc3)c(NCc3ccccc3)n2c1 | 2000 nM | 15% | – |
| O=C(O)c1ccn2c(NCc3ccccc3)c(-c3cccs3)nc2c1 | – | inactive | EC50 (Bile acid receptor; hela): Not Active |
| c1ccc(CNc2c(-c3cccs3)nc3ccccn23)cc1 | 4000 nM | 14% | – |
| Cc1ccc2nc(-c3ccc(F)cc3)c(NCc3ccccc3)n2c1 | 170 nM | 21% | – |
| Cc1ccc(-c2nc3ccc(C)cn3c2NCc2ccccc2)cc1 | 130 nM | 14% | – |
| Cc1ccc2nc(-c3nc(C)cs3)c(NCc3ccccc3)n2c1 | 220 nM | 19% | – |
| Cc1ccc2nc(CCc3ccccc3)c(NCc3ccccc3)n2c1 | 310 nM | 12% | – |
| Cc1ccc2nc(-c3ccccc3Cl)c(NCc3ccccc3)n2c1 | – | inactive | EC50 (Bile acid receptor; hela): Not Active |
| Cc1ccc2nc(-c3ccc(Cl)cc3)c(NCc3ccccc3)n2c1 | 240 nM | 14% | – |
| Cc1ccc2nc(-c3ccc(Br)cc3)c(NCc3ccccc3)n2c1 | 430 nM | 14% | – |
| Cc1ccc2nc(-c3ccc4c(c3)OCCO4)c(NCc3ccccc3)n2c1 | 170 nM | 15% | – |
| Cc1ccc2nc(-c3cccs3)c(Cc3ccccc3)n2c1 | 810 nM | 12% | – |
| Cc1ccc2nc(-c3ccoc3)c(NCc3ccccc3)n2c1 | 1900 nM | 16% | – |
| Cc1ccc2nc(-c3ccc(F)c(Cl)c3)c(NCc3ccccc3)n2c1 | 26 nM | 54% | – |
| Cc1ccc2nc(-c3ccco3)c(NCc3ccccc3)n2c1 | 560 nM | 17% | – |
| Fc1ccc2nc(-c3cccs3)c(NCc3ccccc3)n2c1 | – | inactive | EC50 (Bile acid receptor; hela): Not Active |
| Cc1ccc2nc(-c3ccc(-c4ccccc4)cc3)c(NCc3ccccc3)n2c1 | 81 nM | 17% | – |

| SMILES | EC50 (Bile acid receptor; read-out: EC50) | max activation [1] | further results |
| --- | --- | --- | --- |
| Cc1ccc2nc(Cc3ccccc3)c(NCc3ccccc3)n2c1 | – | inactive | EC50 (Bile acid receptor; hela): Not Active |
| Cc1ccc2nc(-c3ccc(Cl)c(Cl)c3)c(NCc3ccccc3)n2c1 | 24 nM | 19% | – |
| CC[C@H]1[C@@H](O)[C@@H]2[C@H](CC[C@]3(C)[C@@H]([C@H](C)CCC(=O)O)CC[C@@H]23)[C@@]2(C)CC[C@@H](O)C[C@@H]12 [OBETICHOLIC ACID] | – | – | logD ([2]; read-out: logD): 0.81; Activity (HepG2): Toxic |
| c1ccc(CNc2c(-c3cccs3)nc3cnccn23)cc1 | – | inactive | EC50 (Bile acid receptor; hela): Not Active |
| COc1ccc(CNc2c(-c3cccs3)nc3ccc(C)cn23)cc1 | 170 nM | 14% | – |
| C[C@H](CCC(=O)O)[C@H]1CC[C@H]2[C@@H]3[C@H](O)C[C@@H]4C[C@H](O)CC[C@]4(C)[C@H]3CC[C@]12C [CHENODIOL] | – | – | logD [2]: 0.53 |
| Cc1cccc(-c2nc3ccc(C)cn3c2NCc2ccccc2)c1 | 180 nM | 14% | – |
| Cc1ccc2nc(-c3cccs3)c(NCCc3ccccc3)n2c1 | 1000 nM | 12% | – |
| Cc1ccc2nc(-c3ccc(Cl)cn3)c(NCc3ccccc3)n2c1 | 7.4 nM | 46% | – |
| Cc1ccc2nc(-c3cccs3)c(NCc3ccccc3)n2c1 | 540 nM | 15% | – |
| Cc1ccc2nc(-c3cccc(Cl)c3)c(NCc3ccccc3)n2c1 | 16 nM | 20% | – |
| Brc1ccc2nc(-c3cccs3)c(NCc3ccccc3)n2c1 | 500 nM | 14% | – |
| Cc1ccc2nc(C3CCCCC3)c(NCc3ccccc3)n2c1 | – | inactive | EC50 (Bile acid receptor; hela): Not Active |
| Cc1ccc2nc(-c3cccnc3)c(NCc3ccccc3)n2c1 | 520 nM | 17% | – |
| COc1ccc2nc(-c3cccs3)c(NCc3ccccc3)n2c1 | 830 nM | 18% | – |
| Cc1ccc2nc(-c3cccs3)c(N[C@@H](C)c3ccccc3)n2c1 | 1300 nM | 12% | – |
| COc1ccc(-c2nc3ccc(C)cn3c2NCc2ccccc2)cc1OC | 910 nM | 16% | – |
| Cc1ccc2nc(-c3cnccn3)c(NCc3ccccc3)n2c1 | 1200 nM | 18% | – |
